Test results reported in ChEMBL document CHEMBL4270642, “Boronic ester-linked macrocyclic lipopeptides as serine protease inhibitors targeting Escherichia coli type I signal peptidase” (Eur J Med Chem, 2018).
Values after ≈ are worked out from the molar mass of the structure shown.

Columns and labels:
[1] = test system: Escherichia coli; assay: Antibacterial activity against Escherichia coli ATCC 25922 after 16 to 20 hrs by broth microdilution method; type: functional
In short: (§1)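 Broth microdilution in cation-adjusted Mueller-Hinton II per EUCAST/CLSI; two-fold compound series 64 down to 0.25 µg/mL final. Inoculum from fresh colonies (non-selective agar, 18-24 h, 35 ± 2 °C), adjusted to 0.5 McFarland, diluted to about 5 × 10^5 CFU/mL final. Static incubation 16-20 h at 35 ± 2 °C; MIC read visually as complete growth inhibition against medium-only wells.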

[2] = Hemolytic activity in human RBC at 100 uM after 45 mins by spectrophotometric method relative to control; type: ADME, cell-based, Erythrocyte; settings: red blood cells (erythrocytes), read-out: Activity
In short: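 Heparinized human blood; red cells washed three times in Tyrode buffer pH 7.4. Compound at 100 µM final with 1% DMSO and 50% RBC, shaken (250 rpm) 45 min at 37 °C. Cells pelleted (1000 × g, 10 min); supernatant haemoglobin at 540 nm. Percent lysis relative to buffer-only and 2% Triton X-100 controls.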

[3] = test system: HepG2; assay: Cytotoxicity against human HepG2 cells after 72 hrs by FMSA; type: cell-based; settings: HepG2, 72 h
In short: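 HepG2 (ATCC) grown in EMEM with 10% FBS, pen/strep, 2 mM L-glutamine, used up to 20 passages. Seeded at 1000 cells/well, cultured overnight, then dosed acoustically from DMSO stocks. Eight two-fold dilutions in duplicate from top 64 or 32 µM; 72 h at 37 °C, 5% CO2. Fluorescein diacetate hydrolysis read at ex 485/em 530 nm; IC50 by non-linear regression.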

[4] = target: Signal peptidase I (Escherichia coli K-12, UniProt P00803); assay: Inhibition of Escherichia coli type 1 signal peptidase lepB preincubated for 10 mins followed by Dabcyl-VGGTATAYGAFSRPGLE-(EDANS)-OH substrate addition measured after 2 hrs by FRET based assay
In short: (§2)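 EcLepB (about 50 nM estimated) preincubated 10 min with compound. Reaction started with Dabcyl/EDANS FRET peptide at 8 µM final (Km 20 µM). Fluorescence followed continuously at 535 nm, 22 °C, for 2 h. Cleavage rates plotted against inhibitor concentration; IC50 from non-linear regression of sigmoidal dose-response curves.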

[5] = target: Signal peptidase I (Escherichia coli K-12) (UniProt P00803); assay: Inhibition of Escherichia coli type 1 signal peptidase lepB assessed as residual activity at 10 uM preincubated for 10 mins followed by Dabcyl-VGGTATAYGAFSRPGLE-(EDANS)-OH substrate addition measured after 2 hrs by FRET based assay (reference value: 100%); in short: as §2
[6] = target: Signal peptidase I (Escherichia coli K-12) (UniProt P00803); assay: Inhibition of Escherichia coli type 1 signal peptidase lepB assessed as residual activity at 2.5 uM preincubated for 10 mins followed by Dabcyl-VGGTATAYGAFSRPGLE-(EDANS)-OH substrate addition measured after 2 hrs by FRET based assay (reference value: 100%); in short: as §2
[7] = test system: Escherichia coli; assay: Antibacterial activity against tolC deficient Escherichia coli CH3130 after 16 to 20 hrs by broth microdilution method; type: functional; in short: as §1
[8] = target: Signal peptidase I (Escherichia coli K-12) (UniProt P00803); assay: Inhibition of Escherichia coli type 1 signal peptidase lepB assessed as residual activity at 0.625 uM preincubated for 10 mins followed by Dabcyl-VGGTATAYGAFSRPGLE-(EDANS)-OH substrate addition measured after 2 hrs by FRET based assay (reference value: 100%); in short: as §2
[9] = test system: Klebsiella pneumoniae; assay: Antibacterial activity against Klebsiella pneumoniae ATCC 13883 after 16 to 20 hrs by broth microdilution method; type: functional; in short: as §1
[10] = target: Signal peptidase I (Escherichia coli K-12) (UniProt P00803); assay: Inhibition of Escherichia coli type 1 signal peptidase lepB assessed as residual activity at 0.0012 uM preincubated for 10 mins followed by Dabcyl-VGGTATAYGAFSRPGLE-(EDANS)-OH substrate addition measured after 2 hrs by FRET based assay (reference value: 100%); in short: as §2
[11] = target: Signal peptidase I (Escherichia coli K-12) (UniProt P00803); assay: Inhibition of Escherichia coli type 1 signal peptidase lepB assessed as residual activity at 0.1563 uM preincubated for 10 mins followed by Dabcyl-VGGTATAYGAFSRPGLE-(EDANS)-OH substrate addition measured after 2 hrs by FRET based assay (reference value: 100%); in short: as §2
[12] = test system: Pseudomonas aeruginosa; assay: Antibacterial activity against Pseudomonas aeruginosa PAO1 after 16 to 20 hrs by broth microdilution method; type: functional; in short: as §1
[13] = target: Signal peptidase I (Escherichia coli K-12) (UniProt P00803); assay: Inhibition of Escherichia coli type 1 signal peptidase lepB assessed as residual activity at 0.0098 uM preincubated for 10 mins followed by Dabcyl-VGGTATAYGAFSRPGLE-(EDANS)-OH substrate addition measured after 2 hrs by FRET based assay (reference value: 100%); in short: as §2
[14] = target: Signal peptidase I (Escherichia coli K-12) (UniProt P00803); assay: Inhibition of Escherichia coli type 1 signal peptidase lepB assessed as residual activity at 0.0049 uM preincubated for 10 mins followed by Dabcyl-VGGTATAYGAFSRPGLE-(EDANS)-OH substrate addition measured after 2 hrs by FRET based assay (reference value: 100%); in short: as §2
[15] = test system: Acinetobacter baumannii; assay: Antibacterial activity against Acinetobacter baumannii ATCC 19606 after 16 to 20 hrs by broth microdilution method; type: functional; settings: ATCC 19606 = CIP 70.34 = JCM 6841; in short: as §1
[16] = target: Signal peptidase I (Escherichia coli K-12) (UniProt P00803); assay: Inhibition of Escherichia coli type 1 signal peptidase lepB assessed as residual activity at 1.25 uM preincubated for 10 mins followed by Dabcyl-VGGTATAYGAFSRPGLE-(EDANS)-OH substrate addition measured after 2 hrs by FRET based assay (reference value: 100%); in short: as §2
[17] = target: Signal peptidase I (Escherichia coli K-12) (UniProt P00803); assay: Inhibition of Escherichia coli type 1 signal peptidase lepB assessed as residual activity at 0.0024 uM preincubated for 10 mins followed by Dabcyl-VGGTATAYGAFSRPGLE-(EDANS)-OH substrate addition measured after 2 hrs by FRET based assay (reference value: 100%); in short: as §2
[18] = target: Signal peptidase I (Escherichia coli K-12) (UniProt P00803); assay: Inhibition of Escherichia coli type 1 signal peptidase lepB assessed as residual activity at 0.0195 uM preincubated for 10 mins followed by Dabcyl-VGGTATAYGAFSRPGLE-(EDANS)-OH substrate addition measured after 2 hrs by FRET based assay (reference value: 100%); in short: as §2
[19] = target: Signal peptidase I (Escherichia coli K-12) (UniProt P00803); assay: Inhibition of Escherichia coli type 1 signal peptidase lepB assessed as residual activity at 0.0391 uM preincubated for 10 mins followed by Dabcyl-VGGTATAYGAFSRPGLE-(EDANS)-OH substrate addition measured after 2 hrs by FRET based assay (reference value: 100%); in short: as §2
[20] = test system: Escherichia coli; assay: Antibacterial activity against Escherichia coli D22 CGSG 5163 harboring Ips mutant after 16 to 20 hrs by broth microdilution method; type: functional
In short: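 Broth microdilution in cation-adjusted Mueller-Hinton II broth, following EUCAST and CLSI guidelines. Two-fold series at final concentrations 64 down to 0.25 µg/mL, with medium-only and growth controls. Inoculum from fresh colonies (18-24 h, 35 °C ± 2 °C) adjusted to 0.5 McFarland, final ≈5 × 10^5 CFU/mL. Plates incubated unshaken 16-20 h at 35 °C ± 2 °C. MIC read visually as complete inhibition of growth.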

[21] = target: Signal peptidase I (Escherichia coli K-12) (UniProt P00803); assay: Inhibition of Escherichia coli type 1 signal peptidase lepB assessed as residual activity at 5 uM preincubated for 10 mins followed by Dabcyl-VGGTATAYGAFSRPGLE-(EDANS)-OH substrate addition measured after 2 hrs by FRET based assay (reference value: 100%); in short: as §2
[22] = test system: Staphylococcus aureus; assay: Antibacterial activity against Staphylococcus aureus ATCC 29213 after 16 to 20 hrs by broth microdilution method; type: functional; in short: as §1
[23] = target: Signal peptidase I (Escherichia coli K-12) (UniProt P00803); assay: Inhibition of Escherichia coli type 1 signal peptidase lepB assessed as residual activity at 0.3125 uM preincubated for 10 mins followed by Dabcyl-VGGTATAYGAFSRPGLE-(EDANS)-OH substrate addition measured after 2 hrs by FRET based assay (reference value: 100%); in short: as §2
[24] = target: Signal peptidase I (Escherichia coli K-12) (UniProt P00803); assay: Inhibition of Escherichia coli type 1 signal peptidase lepB assessed as residual activity at 0.0781 uM preincubated for 10 mins followed by Dabcyl-VGGTATAYGAFSRPGLE-(EDANS)-OH substrate addition measured after 2 hrs by FRET based assay (reference value: 100%); in short: as §2
[25] = test system: Pseudomonas aeruginosa; assay: Antibacterial activity against efflux defective Pseudomonas aeruginosa PAO750 after 16 to 20 hrs by broth microdilution method; type: functional; in short: as §1

Chain of Signal peptidase I (P00803 whole entry): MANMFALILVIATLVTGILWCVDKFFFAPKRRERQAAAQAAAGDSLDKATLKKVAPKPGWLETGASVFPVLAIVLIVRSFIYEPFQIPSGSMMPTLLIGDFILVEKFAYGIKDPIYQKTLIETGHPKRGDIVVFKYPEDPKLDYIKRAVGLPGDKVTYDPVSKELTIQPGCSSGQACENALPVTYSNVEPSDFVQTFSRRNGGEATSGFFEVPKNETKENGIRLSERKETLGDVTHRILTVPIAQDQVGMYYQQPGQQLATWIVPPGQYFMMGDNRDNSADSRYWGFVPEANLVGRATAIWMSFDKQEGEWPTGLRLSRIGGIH
Chain of Signal peptidase I (Escherichia coli K-12) (P00803 whole entry): as above

| Structure (SMILES) | MIC [1] | hemolysis at 0.75 h, 100 µM [2] [%] | IC50 [3] [µM] | IC50 [4] [µM] | Activity [5] [%] | Activity [6] [%] | MIC [7] [µg/mL] | Activity [8] [%] | MIC [9] [µg/mL] | Activity [10] [%] | Activity [11] [%] | MIC [12] [µg/mL] | Activity [13] [%] | Activity [14] [%] | MIC [15] [µg/mL] | Activity [16] [%] | Activity [17] [%] | Activity [18] [%] | Activity [19] [%] | MIC [20] [µg/mL] | further results |
| --- | --- | --- | --- | --- | --- | --- | --- | --- | --- | --- | --- | --- | --- | --- | --- | --- | --- | --- | --- | --- | --- |
| CCCCCCc1ccc(-c2ccc(C(=O)N3CC(CN)C[C@H]3C(=O)N[C@H](C(=O)N[C@@H](C)C(=O)N[C@@H](CC(N)=O)C(=O)N[C@@H](C)B(O)O)[C@@H](C)O)cc2)cc1 (some centres undefined) | 16 µM | 2.5 | 16 | 0.006 |  |  |  |  |  |  |  |  |  |  |  |  |  |  |  |  |  |
| CCCCCCc1ccc(-c2c[nH]c3ccc(C(=O)N[C@@H](CCCN)C(=O)N[C@H](C(=O)N[C@@H](C)C(=O)N[C@H]4Cc5cn(nn5)CCO[C@@H]5C[C@@H]6OB(O[C@@H]6C5)[C@H](C)NC4=O)[C@@H](C)O)cc23)cc1 | 32 µg/mL | 2.8 | 23.7 | 0.225 | -19.8 | 2.9 | 32 (≈ 34.6 µM) | 20.4 | 64 (≈ 69.2 µM) | 106 | 58.5 | 64 (≈ 69.2 µM) | 98.5 | 99.5 | 64 (≈ 69.2 µM) | 8.1 | 108 | 101 | 94.2 | 16 (≈ 17.3 µM) | Activity [21]: -6.8%; MIC [22]: 16 µg/mL (≈ 17.3 µM); Activity [23]: 42.8%; Activity [24]: 78.1%; MIC [25]: 64 µg/mL (≈ 69.2 µM) |
| CCCCCCc1ccc(-c2nc3cc(C(=O)N[C@@H](CCCN)C(=O)N[C@H](C(=O)N[C@@H](C)C(=O)N[C@H]4Cc5cn(nn5)CCO[C@@H]5C[C@@H]6OB(O[C@@H]6C5)[C@H](C)NC4=O)[C@@H](C)O)ccc3[nH]2)cc1 | > 64 µg/mL | 0.5 | 24.4 | 0.029 | 6.3 | 2.8 | 16 (≈ 17.3 µM) | 8.6 | 64 (≈ 69.1 µM) | 100 | 7.2 | > 64 | 86.3 | 88.3 | 64 (≈ 69.1 µM) | 5.4 | 92.8 | 63.2 | 40.6 | 64 (≈ 69.1 µM) | Activity [21]: -0.1%; MIC [22]: 4 µg/mL (≈ 4.32 µM); Activity [23]: 6.8%; Activity [24]: 16.5%; MIC [25]: 64 µg/mL (≈ 69.1 µM) |
